Rows were chosen to be rich in hits. Some 4.1% of all compounds tested hit in one or more screens of this group.
H9c2 TAG inh: inhibitors of triacylglycerol accumulation, primary screen, cell-based, uHTS, fluorescence, H9c2; hit rate 0.66% among 230,000; AID 651582, 2012; H9c2 cells, Nile Red lipid (TAG) fluorescence; cells loaded with 200 µM oleic acid; inhibition, % at 12.5 µM;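 active = pattern-corrected inhibition of lipid staining of at least 50% with the nuclear-stain viability signal not falling by more than 50%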;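 also: 0% = DMSO wells and 100% = triacsin C control wells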
SMARCA2 act: SMARCA2 (BRM) function activators, primary screen, cell-based, luminescence, high throughput; MG213 cells, MMTV-luciferase reporter, dexamethasone, overnight; activation, % at 9.1 µM; hit rate 1% among 370,000; AID 652017, 2013; in the data active = activation above about 7.8%;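 also: 0% = vehicle wells and 100% = reference activator wells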
AHR activator: AHR activators, primary screen, cell-based, luminescence, luciferase reporter, human | hit rate 2.5% among 320,000 | AID 2796, 2010 | activation, % at 5 µM | AHR-responsive luciferase reporter cells | Aryl hydrocarbon receptor (Homo sapiens), P35869; in the data active = activation above about 47%;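 also: 0% = vehicle wells and 100% = reference agonist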
Target sequence (P35869 whole entry, looked up): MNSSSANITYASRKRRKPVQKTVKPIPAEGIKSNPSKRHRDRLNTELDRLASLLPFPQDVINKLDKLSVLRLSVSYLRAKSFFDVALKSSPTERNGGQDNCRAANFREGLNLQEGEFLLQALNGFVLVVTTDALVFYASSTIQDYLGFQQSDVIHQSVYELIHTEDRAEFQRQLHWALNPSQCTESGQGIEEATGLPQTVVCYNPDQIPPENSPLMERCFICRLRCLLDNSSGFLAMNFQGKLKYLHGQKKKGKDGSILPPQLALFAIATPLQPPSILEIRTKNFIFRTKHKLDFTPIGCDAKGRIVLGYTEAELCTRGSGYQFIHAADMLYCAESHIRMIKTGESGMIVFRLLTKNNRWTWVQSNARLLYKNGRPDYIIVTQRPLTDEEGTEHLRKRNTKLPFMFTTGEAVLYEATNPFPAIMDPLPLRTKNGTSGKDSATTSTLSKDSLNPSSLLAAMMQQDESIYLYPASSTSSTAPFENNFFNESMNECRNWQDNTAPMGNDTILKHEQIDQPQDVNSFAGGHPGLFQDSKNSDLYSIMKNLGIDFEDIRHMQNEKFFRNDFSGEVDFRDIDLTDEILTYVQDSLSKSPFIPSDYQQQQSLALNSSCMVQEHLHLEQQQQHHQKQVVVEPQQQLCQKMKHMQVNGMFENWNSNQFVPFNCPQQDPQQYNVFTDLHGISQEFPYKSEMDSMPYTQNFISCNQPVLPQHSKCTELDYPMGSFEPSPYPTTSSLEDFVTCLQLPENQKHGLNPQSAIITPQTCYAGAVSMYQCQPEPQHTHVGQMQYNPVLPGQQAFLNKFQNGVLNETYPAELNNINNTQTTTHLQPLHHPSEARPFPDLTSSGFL
TbMetRS inhib: T. brucei MetRS inhibitors, primary screen, biochemical, luminescence; methionyl-tRNA synthetase (Trypanosoma brucei brucei); purified T. brucei MetRS, ATP depletion, Kinase-Glo luminescence; inhibition, % at 11.9 µM; hit rate 0.4% among 360,000; AID 624268, 2012;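 active = inhibition above a per-plate cutoff of the control wells' mean inhibition plus 3 SD, cut at about 5.5% in these data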;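 also: 0% = DMSO wells median and 100% = median of wells with control inhibitor compound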
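Material: parasite MetRS enzyme / Replication: singlicate, one well per compound / Signal: luminescence of leftover ATP / Schedule: 2 h aminoacylation at 25 °C after 15 min preincubation / Medium: HEPES-MgCl2-KCl buffer plus DTT, spermine, BSA, pyrophosphatase / Doses: 11.9 µM single point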
Efflux pump mplx: inhibitors of Candida efflux pumps in yeast, primary screen, S. cerevisiae, Nile Red, multiplex; inhibition, % at 10 µM; hit rate 0.44% among 330,000; S. cerevisiae Candida pump triplex;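 active = plate passing quality check with inhibition over a set limit, or well fluorescence over plate mean plus 4 SD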;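 also: Nile Red retained in pooled yeast measured as flow cytometry median fluorescence; 0% = buffer negative control and 100% = Enniatin B positive control; higher means more Nile Red kept so more efflux inhibition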
SMARCA2 conf: SMARCA2 (BRM) function activators, confirmation, cell-based, luminescence, triplicate; shares compounds with SMARCA2 act; MG213 cells, MMTV-luciferase with dexamethasone, overnight; MG213 cells expressing E1A, Rb sequestered; DMSO wells 0%, reference activator 100%; activation, % at 9.1 µM; hit rate 30% among 3,500; AID 652260, 2013;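 active = activation above its plate's cutoff, the mean activation of tested wells plus 3 SD, cut at about 7.9% in these data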
VP16 Luc act: GAL4-VP16 luciferase reporter activation, counter-screen for SMARCA2 (BRM) activator project, cell-based, pG5luc, luminescence, high throughput | shares compounds with SMARCA2 act | hit rate 41% among 3,500 | AID 686939, 2013 | HEK293 GAL4-VP16 pG5luc reporter; scaled: DMSO wells 0%, SAHA wells 100% | activation, % at 9.1 µM;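 active = activation above the solvent-only control well mean plus 3 SD, averaged across control plates, cut at about 5.2% in these data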
* marks the source's active call; other numbers are inactive results; x = no result given.

SMILES	H9c2 TAG inh	SMARCA2 act	AHR activator	TbMetRS inhib	Efflux pump mplx	SMARCA2 conf	VP16 Luc act
Cc1ccc(O)c(NC(=O)c2noc(C(C)C)c2[N+](=O)[O-])c1	7	9.0*	9	0	0	6	1
CC(=O)N1C[C@@H](c2c[nH]c3ccccc23)C=C[C@H]1C(=O)NS(=O)(=O)c1ccc(C)cc1	x	-2	x	x	x	x	x
O=C(/C=C/c1cc(Br)ccc1F)Nc1cccnc1	x	0	20	0	0	x	x
COc1ccc(C(=O)Nc2ccccc2C(=O)N/N=C/c2ccncc2)cc1OC	3	8.5*	5	-4	0	18*	6.0*
Cc1noc(/C=C/Nc2ccc(F)cc2F)c1[N+](=O)[O-]	11	8.0*	64*	-1	0	7	10*
CN(C)/C=C(\C#N)c1nc2ccccc2[nH]1	x	0	4	0	0	x	x
C(=C\c1nc(N2CCCCCC2)c2ccccc2n1)/c1ccccc1	x	9.3*	78*	-1	0	2	3
CN(CCOC(=O)CC1C=CCC1)C1CN(Cc2cn(Cc3ccccc3Cl)nn2)S(=O)(=O)C1 (stereo not drawn)	x	-2	x	x	x	x	x
CCOC(=O)N/C(N)=N/c1nc2ccccc2s1	x	9.9*	2	0	0	8.4*	14*
COc1ccc(C2=Nn3c(nnc3-c3ccccc3C(F)(F)F)SC2)cc1OC1CCOC1 (stereo not drawn)	-10	8.4*	22	0	-1	16*	5.9*
Cc1ccc(-n2nc3c(=O)n(CCCC(=O)NCCc4ccccc4)nc(C)c3c2C)cc1	x	-1	3	-1	0	x	x
Cc1ccccc1C(=O)OCCN1CCOCC1	x	8.3*	-1	0	0	1	1
CN1CCCC1(C)C(=O)Nc1ccc(-n2cccc2)cc1 (stereo not drawn)	-1	8.2*	x	0	x	4	4
C[C@H]1COc2cccc(N3CCSCC3)c2S(=O)(=O)N1C	x	-2	x	x	x	x	x
COC(=O)C[C@@H]1CC[C@H]2[C@@H](COc3ccc(NC(=O)c4cc(C)on4)cc3C(=O)N2C)O1	x	-3	x	x	x	x	x
CC(C)(C)c1ccc(-c2nnc(SCC(=O)Nc3ccc(S(=O)(=O)Nc4nccs4)cc3)n2Cc2ccco2)cc1	x	-4	x	x	x	x	x
CN(C)CCNC(=O)c1cccc(-c2cc(NC=O)c3ncc(-c4cccc(C(F)(F)F)c4)n3c2)c1	48	34*	x	0	x	29*	2
O=C1c2ccccc2C(=O)N1c1nc2nccc(-c3ccccc3)n2n1	2	-1	1	-1	0	x	x
O=C(C=Cc1ccccc1)CC(c1ccccc1)N1CCOCC1 (stereo not drawn)	-14	8.8*	x	0	x	7	3
COC1C(CO)OC(n2c3c(Cl)cccc3c3c4c(c5c6cccc(Cl)c6[nH]c5c32)C(=O)NC4=O)C(O)C1O (stereo not drawn)	72*	10*	x	0	x	23*	0
CC(C)(C(=O)c1ccccc1)/[N+]([O-])=C/c1ccc(F)cc1	x	9.8*	-1	0	0	-1	-1
Oc1ccccc1C=Nc1ccccc1-c1nc2ccccc2[nH]1	x	8.3*	37	-2	0	5	11*
O=C(CSc1nnc(-c2ccncc2)o1)Nc1ccccc1Cl	-7	2	3	-1	0	x	x
CCOC(=O)c1sc(/N=C/N(C)C)nc1C	x	1	2	0	0	x	x
O=C1CN(c2ccccc2)C(=S)N1C(=O)c1ccc(Br)cc1	13	8.8*	3	-1	0	7	16*
Cc1cc(C)nc(N/N=C/c2cccc([N+](=O)[O-])c2)n1	7	0	15	0	0	x	x
O=C(Nc1nc2ccccc2[nH]1)c1cccc(F)c1	x	2	47	-1	0	x	x
